# Experimental data as given in ChEMBL document CHEMBL3244244, “Folate analogues altered in the C9-N10 bridge region: 11-thiohomofolic acid” (J Med Chem, 1979).
# Calls of active or inactive are those of the source. The rule behind the calls is not given here.
# Assays:
# Enterococcus faecium [1] = test: Antifolate activity against Streptococcus faecium ATCC 8043 assessed as growth inhibition; assay type: functional, organism-based; details: for IC50: read-out: I50
# Lacticaseibacillus casei [2] = test: Antifolate activity against Lactobacillus casei ATCC 7469 assessed as growth inhibition; assay type: functional, organism-based
# [3] = biological target: Dihydrofolate reductase (Lactobacillus casei) (UniProt P00381); test: Inhibition of Lactobacillus casei DHFR; details: Lacticaseibacillus casei
# Enterococcus faecium [4] = test: Antifolate activity against Streptococcus faecium ATCC 8043 assessed as growth inhibition at 1.6 ug/ml; assay type: functional, organism-based
# Method in brief: (§1)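 Bacterial growth was run in each organism's own assay medium by earlier-reported methods, with test agent at 1.6 μg/mL.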
# Lacticaseibacillus casei [5] = test: Antifolate activity against Lactobacillus casei ATCC 7469 assessed as growth inhibition at 1.6 ug/ml; assay type: functional, organism-based; method in brief: as §1
# [6] = biological target: T1, Thymidylate synthase (Lactobacillus casei) (UniProt P00469); test: Inhibition of Lactobacillus casei thymidylate synthase; details: Lacticaseibacillus casei
# T1 sequence (whole entry): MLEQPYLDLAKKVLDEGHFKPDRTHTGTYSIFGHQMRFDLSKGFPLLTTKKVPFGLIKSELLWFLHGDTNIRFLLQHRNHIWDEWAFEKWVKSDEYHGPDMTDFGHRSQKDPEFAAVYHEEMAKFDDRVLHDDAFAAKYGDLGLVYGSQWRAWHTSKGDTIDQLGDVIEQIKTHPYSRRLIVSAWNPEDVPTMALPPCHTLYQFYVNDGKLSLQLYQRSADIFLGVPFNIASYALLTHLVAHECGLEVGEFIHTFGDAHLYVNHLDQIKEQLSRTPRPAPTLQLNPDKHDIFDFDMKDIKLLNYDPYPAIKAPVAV
# [7] = biological target: Dihydrofolate reductase (Lactobacillus casei) (UniProt P00381); test: Activity of Lactobacillus casei DHFR; details: Lacticaseibacillus casei
# Method in brief: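 The 7,8-dihydro form of the test folate analogue replaced the natural substrate in the previously described L. casei DHFR assay medium.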
# Sequence of Dihydrofolate reductase (Lactobacillus casei) (P00381 whole entry): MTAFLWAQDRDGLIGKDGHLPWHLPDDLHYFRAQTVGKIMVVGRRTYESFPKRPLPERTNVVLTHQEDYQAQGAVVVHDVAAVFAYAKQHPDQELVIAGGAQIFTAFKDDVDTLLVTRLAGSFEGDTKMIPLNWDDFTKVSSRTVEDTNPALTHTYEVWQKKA
smiles,measurement,setting,value
Nc1nc(=O)c2nc(COc3ccc(C(=O)N[C@@H](CCC(=O)O)C(=O)O)cc3)cnc2[nH]1,growth inhibition (GI),Enterococcus faecium [1],Active
same,growth inhibition (GI),Lacticaseibacillus casei [2],Active
Nc1nc2ncc(CCSc3ccc(C(=O)O)cc3)nc2c(=O)[nH]1,growth inhibition (GI),Enterococcus faecium [1],inactive
same,growth inhibition (GI),Lacticaseibacillus casei [2],inactive
Nc1nc(=O)c2c([nH]1)NCC(CCNc1ccc(C(=O)N[C@@H](CCC(=O)O)C(=O)O)cc1)N2 (some centres not stated),IC50,Enterococcus faecium [1],0.7 ng/mL
COC(=O)c1ccc(SCCc2cnc3nc(N)[nH]c(=O)c3n2)cc1,growth inhibition (GI),Enterococcus faecium [1],inactive
same,growth inhibition (GI),Lacticaseibacillus casei [2],inactive
Nc1nc(=O)c2nc(CSc3ccc(C(=O)N[C@@H](CCC(=O)O)C(=O)O)cc3)cnc2[nH]1,growth inhibition (GI),Enterococcus faecium [1],Active
same,growth inhibition (GI),Lacticaseibacillus casei [2],Active
Nc1nc(=O)c2c([nH]1)NCC(CCSc1ccc(C(=O)N[C@@H](CCC(=O)O)C(=O)O)cc1)N2 (some centres not stated),IC50,Enterococcus faecium [1],1.2 ng/mL
same,I50,Lacticaseibacillus casei [2],8 ×10⁻⁷ g/ml
Nc1nc(O)c2nc(CCSc3ccc(C(=O)N[C@@H](CCC(=O)O)C(=O)O)cc3)cnc2n1,inhibition,[3],inactive
same,growth inhibition (GI),Enterococcus faecium [4],inactive
same,growth inhibition (GI),Lacticaseibacillus casei [5],inactive
same,inhibition,[6],inactive
same,Activity,[7],inactive
Nc1nc(=O)c2c([nH]1)NCC(CCSc1ccc(C(=O)N[C@@H](CCC(=O)O)C(=O)O)cc1)=N2,Activity,[7],Active
